# Measured values published in ChEMBL document CHEMBL1153878, “Hansch analysis of veratric acid derivatives as antimicrobial agents” (2009).
# Where “and” joins values, the source holds several entries; their conditions need not be identical. Equal values may be shown once.
# Columns and labels:
# Format in all cases: functional
# Bacillus subtilis = experiment: Antibacterial activity against Bacillus subtilis MTCC 2423 by serial dilution method; design: -logMIC: unit not given here
# Method in brief: (§1)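 Tube serial dilution in 1 ml sterile double strength nutrient broth I.P., test range […] per ml. Inoculum: […] of a saline suspension at 10⁵ cfu/ml from a fresh 24-h culture, grown in double strength nutrient broth at 37 ± 1 °C. […] Exact MIC refined by further dilution of the stock.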
# Candida albicans = experiment: Antifungal activity against Candida albicans MTCC 227 by serial dilution method; design: -logMIC: unit not given here
# Aspergillus niger = experiment: Antifungal activity against Aspergillus niger MTCC 2425 by serial dilution method; design: -logMIC: scale not given here
# Escherichia coli = experiment: Antibacterial activity against Escherichia coli MTCC 739 by serial dilution method; design: -logMIC: scale not given here; method in brief: as §1
# Staphylococcus aureus = experiment: Antibacterial activity against Staphylococcus aureus MTCC 1430 by serial dilution method; design: -logMIC: scale not given here; method in brief: as §1
# [1] = Bacillus subtilis, MTCC 2423, read-out: MIC
# [2] = Candida albicans, MTCC 227, read-out: MIC
# [3] = Aspergillus niger, MTCC 2425, read-out: MIC
# [4] = Escherichia coli, MTCC 739, read-out: MIC
# [5] = Staphylococcus aureus, MTCC 1430, read-out: MIC
SMILES,-logMIC (Bacillus subtilis),MIC (Bacillus subtilis; [1]) [µg/mL],-logMIC (Candida albicans),MIC (Candida albicans; [2]) [µg/mL],-logMIC (Aspergillus niger),MIC (Aspergillus niger; [3]) [µg/mL],-logMIC (Escherichia coli),MIC (Escherichia coli; [4]) [µg/mL],-logMIC (Staphylococcus aureus),MIC (Staphylococcus aureus; [5]) [µg/mL],MIC (Bacillus subtilis) [µg/mL],MIC (Candida albicans) [µg/mL],MIC (Aspergillus niger) [µg/mL],MIC (Escherichia coli) [µg/mL],MIC (Staphylococcus aureus) [µg/mL]
COc1ccc(C(=O)Nc2cccc(Cl)c2)cc1OC,1.39,12,1.29,15,1.32,14,1.23,17,1.17,20,,,,,
COc1ccc(C(=O)N(C)C)cc1OC,1.21,13,1.31,10,1.31,10,1.15,15,1.08,17,,,,,
CCCCCCOC(=O)c1ccc(OC)c(OC)c1,1.33,12.5,1.3,13,1.28,14,1.22,16,1.2,16.5,,,,,
COc1ccc(C(=O)NCCO)cc1OC,1.18,15,1.29,11.5,1.29,11.5,1.08,19,1.04,21,,,,,
COc1ccc(C(=O)Nc2ccc(Cl)cc2)cc1OC,1.28,15,1.34,13.5,1.3,14.5,1.39,12,1.19,19,,,,,
COc1ccc(C(=O)OCc2ccccc2)cc1OC,1.34,12.5,1.3,13.5,1.29,14,1.18,18,1.1,21.5,,,,,
COc1ccc(C(=O)Oc2cccc3cccnc23)cc1OC,1.53,9,1.35,13.5,1.34,14,1.56,8.5,1.45,11,,,,,
COc1ccc(C(=O)N(CCO)CCO)cc1OC,1.31,12.5,1.31,12.5,1.36,12,1.21,16.5,1.21,16.5,,,,,
CCOC(=O)c1ccc(OC)c(OC)c1,1.12,16,1.23,12,1.23,12,1.02,20,0.98,22,,,,,
COc1ccc(C(=O)NN)cc1OC,1.15,14,1.15,14,1.12,15,0.93,23,0.93,23,,,,,
COc1ccc(C(=O)Nc2ccccc2Cl)cc1OC,1.39,12,1.34,13.5,1.34,13.5,1.23,17,1.28,15,,,,,
COc1ccc(C(=O)Nc2ccccc2C)cc1OC,1.26,15,1.31,13,1.4,11,1.16,18.5,1.2,17,,,,,
COc1ccc(C(=O)NCc2ccccc2)cc1OC,1.32,13,1.32,13,1.36,12,1.15,19,1.15,19,,,,,
CCCOC(=O)c1ccc(OC)c(OC)c1,1.2,14,1.1,18,1.2,14,1.25,12.5,0.98,24,,,,,
CCCCOC(=O)c1ccc(OC)c(OC)c1,1.2,15,1.2,15,1.15,17,1.1,19,1.1,19,,,,,
COc1ccc(C(=O)OCC(C)C)cc1OC,1.23 and 1.17,14,1.25 and 1.34,13.5,1.28 and 1.17,12.5,1.17 and 1.1,16,1.08 and 1.1,20,16,11,16,19,19

SMILES,-logMIC (Bacillus subtilis),MIC (Bacillus subtilis; [1]) [µg/mL],-logMIC (Candida albicans),MIC (Candida albicans; [2]) [µg/mL],-logMIC (Aspergillus niger),MIC (Aspergillus niger; [3]) [µg/mL],-logMIC (Escherichia coli),MIC (Escherichia coli; [4]) [µg/mL],-logMIC (Staphylococcus aureus),MIC (Staphylococcus aureus; [5]) [µg/mL],MIC (Bacillus subtilis) [µg/mL],MIC (Candida albicans) [µg/mL],MIC (Aspergillus niger) [µg/mL],MIC (Escherichia coli) [µg/mL],MIC (Staphylococcus aureus) [µg/mL]
COc1ccc(C(=O)OC(C)(C)C)cc1OC,1.2,15,1.38,10,1.3,12,1.08,20,1.08,20,,,,,
CCNC(=O)c1ccc(OC)c(OC)c1,1.21,13,1.31,10,1.26,11.5,1.01,20,0.95,23.5,,,,,
CCCNC(=O)c1ccc(OC)c(OC)c1,1.23,13,1.25,12.5,1.28,12,1.08,19,1.08,19,,,,,
COc1ccc(C(=O)N2CCOCC2)cc1OC,1.28,13,1.37,11,1.33,12,1.17,17,1.08,21,,,,,
CCCCCCCOC(=O)c1ccc(OC)c(OC)c1,1.35,12.5,1.25,16,1.37,12,1.3,14,1.25,16,,,,,
COc1ccc(C(=O)Oc2ccccc2)cc1OC,1.27,14,1.3,12.5,1.34,11.5,1.21,16,1.15,18,,,,,
CNC(=O)c1ccc(OC)c(OC)c1,1.18,13,1.28,13,1.18,12.5,1.05,17,0.95,22,,,,,
COc1ccc(C(=O)OCCC(C)C)cc1OC,1.31,12.5,1.2,16,1.3,12.5,1.2,16,1.1,20,,,,,
COc1ccc(C(=O)N2CCCCC2)cc1OC,1.33,12,1.25,14,1.28,13,1.1,20,1.15,17.5,,,,,
COc1ccc(C(=O)OC(C)C)cc1OC,1.2,14,1.35,10,1.25,12.5,1.2,14,1.01,22,,,,,
C=CCOC(=O)c1ccc(OC)c(OC)c1,1.25,12.5,1.1,18,1.2,14,1.1,18,1,22,,,,,
COc1ccc(C(=O)Nc2ccccc2)cc1OC,1.25,14,1.2,16,1.29,13,1.04,23,1.05,23,,,,,
CCCCCOC(=O)c1ccc(OC)c(OC)c1,1.31,12.5,1.1,20,1.1,20,1.1,20,1.1,20,,,,,
COc1ccc(C(N)=O)cc1OC,1.09,15,1.25,10,1.2,11,0.95,20,0.9,23,,,,,
O=C(O)c1cn(C2CC2)c2cc(N3CCNCC3)c(F)cc2c1=O [CIPROFLOXACIN],3.33,,,,,,3.33,,3.33,,,,,,
OC(Cn1cncn1)(Cn1cncn1)c1ccc(F)cc1F [FLUCONAZOLE],,,2.64,,2.64,,,,,,,,,,
